Measured values taken from ChEMBL document CHEMBL1800016, “Novel thiazolidinedione derivatives with anti-obesity effects: dual action as PTP1B inhibitors and PPAR-γ activators” (Bioorg Med Chem Lett, 2010).
Activity calls are given as the source filed them. The rule behind the calls is not given here.

Assays:
[1] = Inhibition of YOP assessed as p-nitrophenol release from pNPP substrate preincubated for 10 mins
Summary of the method: (§1)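 IC50 values against the PTP panel, with enzymes prepared as described in the supplementary material. Values are means ± SD of two or more experiments.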

[2] = tested on: Mus musculus; test: Antidiabetic activity in high fat diet-fed diabetic C57BL/6J Jms Slc mouse model assessed as normalization of fasting blood glucose level measured after 6 hrs of fasting at 2.6 mg/day administered with food for 4 weeks measured 90 mins after last dose by glucose tolerance test; assay type: functional, organism-based
Summary of the method: (§2)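 Mice were male C57BL/6J Jms Slc, 5 wk old after 1 wk acclimatization. They were fed a 45%-fat HFD for 8 wk, then HFD with compound mixed in (1.0 g/kg diet, about 2.6 mg/day/mouse, 78 mg/day/kg) for 4 wk. Each mouse was fasted 6 h from the start of the light cycle and fasting glucose was measured. Glucose 1.0 g/kg was then given i.p., with readings at 60 and 90 min.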

[3] = tested on: Mus musculus; test: Antidiabetic activity in high fat diet-fed diabetic C57BL/6J Jms Slc mouse model assessed as normalization of fasting blood glucose level at 2.6 mg/day administered with food for 4 weeks measured 90 mins after last dose by glucose tolerance test in presence of glucose; assay type: functional, organism-based; summary of the method: as §2
[4] = tested on: Mus musculus; test: Antidiabetic activity in high fat diet-fed diabetic C57BL/6J Jms Slc mouse model assessed as normalization of blood glucose level at 2.6 mg/day administered with food for 4 weeks measured 90 mins after last dose by glucose tolerance test; assay type: functional, organism-based; summary of the method: as §2
[5] = tested on: Mus musculus; test: Antiobesity activity in high fat diet-fed diabetic C57BL/6J Jms Slc mouse model assessed as reduction in body weight at 2.6 mg/day administered with food for 4 weeks; assay type: functional
Summary of the method: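 DIO male C57BL/6J Jms Slc mice were fed a 45%-fat HFD for 8 wk, then HFD with 0.1% w/w compound in feed (about 2.6 mg/day/mouse) for 4 wk. A 10%-fat LFD lean group ran throughout. Measures were weight gain, feed efficiency (weight gain/kcal ×100), and epididymal and retroperitoneal fat pad weights. n = 8/group; mean ± SEM; one-way ANOVA.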

[6] = biological target: Receptor-type tyrosine-protein phosphatase F (Homo sapiens, UniProt P10586); test: Inhibition of membrane proximal catalytic domain of LAR-D1 assessed as p-nitrophenol release from pNPP substrate preincubated for 10 mins; summary of the method: as §1
Chain of Receptor-type tyrosine-protein phosphatase F (P10586 whole entry, the tested form may be a part): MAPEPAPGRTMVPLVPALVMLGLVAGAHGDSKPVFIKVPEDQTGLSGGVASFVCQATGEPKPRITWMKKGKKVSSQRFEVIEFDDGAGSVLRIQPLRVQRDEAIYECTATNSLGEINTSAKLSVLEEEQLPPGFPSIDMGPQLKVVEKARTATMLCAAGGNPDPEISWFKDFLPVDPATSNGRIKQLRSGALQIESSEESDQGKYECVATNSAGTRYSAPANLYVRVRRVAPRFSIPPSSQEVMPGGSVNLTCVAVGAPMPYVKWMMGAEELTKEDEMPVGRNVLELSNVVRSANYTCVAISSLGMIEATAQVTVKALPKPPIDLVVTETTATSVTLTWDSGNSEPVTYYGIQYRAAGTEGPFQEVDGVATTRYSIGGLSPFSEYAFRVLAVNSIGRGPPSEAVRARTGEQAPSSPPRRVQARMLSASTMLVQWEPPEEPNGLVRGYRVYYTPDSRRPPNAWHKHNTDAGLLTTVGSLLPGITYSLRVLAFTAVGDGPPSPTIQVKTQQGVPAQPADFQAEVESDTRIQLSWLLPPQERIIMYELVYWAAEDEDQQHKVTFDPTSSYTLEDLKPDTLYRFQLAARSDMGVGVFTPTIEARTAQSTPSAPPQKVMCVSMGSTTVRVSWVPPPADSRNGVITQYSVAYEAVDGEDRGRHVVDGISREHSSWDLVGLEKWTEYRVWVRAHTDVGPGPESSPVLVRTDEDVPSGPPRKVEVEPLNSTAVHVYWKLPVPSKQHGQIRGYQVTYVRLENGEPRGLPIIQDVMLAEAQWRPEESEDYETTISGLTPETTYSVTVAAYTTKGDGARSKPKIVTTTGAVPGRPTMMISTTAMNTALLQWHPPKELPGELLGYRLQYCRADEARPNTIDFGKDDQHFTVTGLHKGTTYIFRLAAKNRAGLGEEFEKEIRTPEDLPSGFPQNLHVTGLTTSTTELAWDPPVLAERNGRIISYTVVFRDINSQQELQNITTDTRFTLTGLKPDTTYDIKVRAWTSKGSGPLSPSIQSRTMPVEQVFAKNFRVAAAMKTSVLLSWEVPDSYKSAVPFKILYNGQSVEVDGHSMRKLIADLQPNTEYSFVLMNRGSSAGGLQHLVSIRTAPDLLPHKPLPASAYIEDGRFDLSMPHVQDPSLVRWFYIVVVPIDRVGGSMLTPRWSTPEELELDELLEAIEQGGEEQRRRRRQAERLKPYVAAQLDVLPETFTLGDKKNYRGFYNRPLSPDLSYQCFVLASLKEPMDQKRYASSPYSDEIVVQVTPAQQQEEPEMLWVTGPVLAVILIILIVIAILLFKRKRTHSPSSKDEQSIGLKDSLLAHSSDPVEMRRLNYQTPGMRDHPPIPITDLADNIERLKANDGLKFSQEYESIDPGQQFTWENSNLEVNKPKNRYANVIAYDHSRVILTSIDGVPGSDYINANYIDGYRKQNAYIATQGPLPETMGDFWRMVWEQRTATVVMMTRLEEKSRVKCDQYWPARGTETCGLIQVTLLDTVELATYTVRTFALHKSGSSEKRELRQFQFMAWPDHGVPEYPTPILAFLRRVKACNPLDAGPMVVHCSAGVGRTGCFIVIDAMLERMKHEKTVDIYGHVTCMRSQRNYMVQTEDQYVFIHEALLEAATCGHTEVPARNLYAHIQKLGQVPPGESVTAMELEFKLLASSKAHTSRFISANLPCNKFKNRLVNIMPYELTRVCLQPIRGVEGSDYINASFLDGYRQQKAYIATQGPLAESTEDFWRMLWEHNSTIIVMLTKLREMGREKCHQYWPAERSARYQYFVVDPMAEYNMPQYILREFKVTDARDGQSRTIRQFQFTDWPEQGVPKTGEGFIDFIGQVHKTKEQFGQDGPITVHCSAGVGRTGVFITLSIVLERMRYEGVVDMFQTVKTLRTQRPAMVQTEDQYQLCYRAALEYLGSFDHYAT

[7] = tested on: Mus musculus; test: Antidiabetic activity in high fat diet-fed diabetic C57BL/6J Jms Slc mouse model assessed as normalization of fasting blood glucose level at 2.6 mg/day administered with food for 4 weeks measured 60 mins after last dose by glucose tolerance test in presence of glucose; assay type: functional, organism-based; summary of the method: as §2
[8] = biological target: T1, Tyrosine-protein phosphatase non-receptor type 2 (Homo sapiens, UniProt P17706); test: Inhibition of TC-PTP assessed as p-nitrophenol release from pNPP substrate preincubated for 10 mins; summary of the method: as §1
T1 sequence (P17706 whole entry): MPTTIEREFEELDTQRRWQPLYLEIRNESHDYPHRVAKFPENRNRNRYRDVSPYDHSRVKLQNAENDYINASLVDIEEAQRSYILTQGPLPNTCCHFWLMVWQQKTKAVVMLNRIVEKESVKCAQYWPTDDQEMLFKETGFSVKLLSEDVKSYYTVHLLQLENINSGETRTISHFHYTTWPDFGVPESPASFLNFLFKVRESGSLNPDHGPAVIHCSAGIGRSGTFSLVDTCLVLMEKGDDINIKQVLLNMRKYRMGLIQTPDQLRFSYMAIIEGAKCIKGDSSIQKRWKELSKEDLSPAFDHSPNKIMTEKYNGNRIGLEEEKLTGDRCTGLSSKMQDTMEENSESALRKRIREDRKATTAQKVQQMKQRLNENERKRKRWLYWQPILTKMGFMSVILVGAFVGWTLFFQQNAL

[9] = tested on: Mus musculus; test: Antidiabetic activity in high fat diet-fed diabetic C57BL/6J Jms Slc mouse model assessed as normalization of blood glucose level at 2.6 mg/day administered with food for 4 weeks measured 60 mins after last dose by glucose tolerance test; assay type: functional, organism-based; summary of the method: as §2
[10] = biological target: T2, Tyrosine-protein phosphatase non-receptor type 1 (Homo sapiens, UniProt P18031); test: Inhibition of PTP1B expressed in Escherichia coli assessed as p-nitrophenol release from pNPP substrate preincubated for 10 mins; summary of the method: as §1
T2 sequence (P18031 whole entry): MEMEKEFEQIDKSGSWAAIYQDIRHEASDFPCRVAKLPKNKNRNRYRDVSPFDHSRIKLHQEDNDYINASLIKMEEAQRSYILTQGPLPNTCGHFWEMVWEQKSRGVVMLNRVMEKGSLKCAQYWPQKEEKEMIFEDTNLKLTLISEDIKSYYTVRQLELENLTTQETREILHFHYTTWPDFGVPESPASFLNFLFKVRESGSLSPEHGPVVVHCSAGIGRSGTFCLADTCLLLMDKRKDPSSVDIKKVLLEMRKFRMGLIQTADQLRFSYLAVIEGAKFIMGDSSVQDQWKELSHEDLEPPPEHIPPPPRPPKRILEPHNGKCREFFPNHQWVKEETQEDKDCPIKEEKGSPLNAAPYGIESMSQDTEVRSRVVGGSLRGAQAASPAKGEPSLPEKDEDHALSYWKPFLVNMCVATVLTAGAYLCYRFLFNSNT

[11] = Selectivity ratio of IC50 for yeast PTP1 to IC50 for PTP1B

IC50 [1]: 3.9 µM
IC50 [6]: > 100 µM
IC50 [8]: 19 µM
IC50 [10]: 1.3 µM
Ratio IC50 [11]: > 10
SMILES: Cc1ccc(S(=O)(=O)Oc2cc(OCc3ccc(C(F)(F)F)cc3)c(/C=C3\SC(=O)NC3=O)cc2Br)cc1
Activity [2]: inactive
Activity [3]: inactive
Activity [4]: Active
Activity [5]: 2 g
Activity [7]: inactive
Activity [9]: Active
